Results on 1 compound are retold here after ChEMBL document CHEMBL1275429, “Pharmacodynamic characterization of ceftobiprole in experimental pneumonia caused by phenotypically diverse Staphylococcus aureus strains” (Antimicrob Agents Chemother, 2008).

In brackets after ≈: the same amount, converted by molar mass.

Data set [1] in a line: fT>MIC required for stasis inhibition of community acquired methicillin-resistant Staphylococcus aureus 146 infection in neutropenic BALB/cAnNCr mouse. In kind it is functional. In short, it runs like this: (§1)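 Same neutropenic murine pneumonia model, with 24-h lung log10 CFU change (5 mice per group; 1–25 mg/kg s.c., 1–5 times daily). […] ED50, ED80 and stasis exposures were taken from a sigmoid Emax fit for each isolate.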

Data set [2] can be described thus: fT>MIC required for stasis inhibition of hospital acquired methicillin-resistant Staphylococcus aureus 149 infection in neutropenic BALB/cAnNCr mouse. In kind it is functional. In a few lines:
as §1

A short description of data set [3]: fT>MIC required for 50% inhibition of community acquired Staphylococcus aureus 146 infection in neutropenic BALB/cAnNCr mouse. The data set is classed as functional.
Data set [4] is described as follows: fT>MIC required for 50% inhibition of community acquired Staphylococcus aureus 147 infection in neutropenic BALB/cAnNCr mouse. The data set is classed as functional.
Data set [5] is described as follows: fT>MIC required for 50% inhibition of community acquired Staphylococcus aureus 144 infection in neutropenic BALB/cAnNCr mouse. The data set is classed as functional. In short, it runs like this: as §1
A short description of data set [6]: fT>MIC required for 80% inhibition of community acquired methicillin-resistant Staphylococcus aureus 147 infection in neutropenic BALB/cAnNCr mouse. In kind it is functional. In a few lines: as §1
Data set [7] can be described thus: fT>MIC required for 80% inhibition of community acquired methicillin-resistant Staphylococcus aureus 146 infection in neutropenic BALB/cAnNCr mouse. The data set is classed as functional. In short, it runs like this:
as §1

Data set [8] can be described thus: fT>MIC required for 80% inhibition of hospital acquired methicillin-resistant Staphylococcus aureus 56 infection in neutropenic BALB/cAnNCr mouse. The data set is classed as functional. In a few lines:
as §1

The nature of data set [9]: fT>MIC required for 80% inhibition of methicillin-susceptible Staphylococcus aureus 25923 infection in neutropenic BALB/cAnNCr mouse. The data set is classed as functional.
Data set [10] is described as follows: fCmax/MIC in neutropenic BALB/cAnNCr mouse plasma infected with Staphylococcus aureus at 1 to 25 mg/kg, sc administered 1 to 5 times/day after 24 hrs by HPLC. The data set is classed as functional. To be noted: route subcutaneous. In short, it runs like this:
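Exposure indices used free plasma drug, correcting with 19% mouse protein binding supplied by the sponsor. The regimens were s.c. 1–25 mg/kg given 1–5 times daily for 24 h to neutropenic mice with S. aureus pneumonia. MICs were determined in triplicate by CLSI broth microdilution. PK came from the single-dose HPLC study.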

Data set [11] in a line: Elimination clearance in neutropenic BALB/cAnNCr mouse infected with Staphylococcus aureus at 1 mg/kg, sc administered as single dose after 6 hrs of infection. In kind it is ADME, organism-based. Details: dose 1 mg/kg, route subcutaneous. To be noted: in vivo. In short, it runs like this:
(§2)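 Neutropenic female mice (cyclophosphamide i.p. 250 mg/kg day −4, 100 mg/kg day −1) with HA-MRSA 56 pneumonia (oral inoculum, 10^7 CFU/ml in 3% mucin). Single s.c. dose in sterile water. Plasma by intracardiac puncture at 0.25–4 h, six mice per time point, stabilized with citric acid. Assayed by validated HPLC (LOQ 0.01 µg/ml). Parameters from one-compartment analysis.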

Data set [12] is described as follows: Elimination half life in neutropenic BALB/cAnNCr mouse infected with Staphylococcus aureus at 10 mg/kg, sc administered as single dose after 6 hrs of infection. The data set is classed as ADME, organism-based. Details: dose 10 mg/kg, route subcutaneous. To be noted: in vivo. In short, it runs like this: as §2
Data set [13] relates to Mus musculus. The data set is described as follows: Volume of distribution in neutropenic BALB/cAnNCr mouse infected with Staphylococcus aureus at 2.5 mg/kg, sc administered as single dose after 6 hrs of infection. The data set is classed as ADME, organism-based. Details: dose 2.5 mg/kg, route subcutaneous. To be noted: in vivo. In a few lines: (§3)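 Female BALB/cAnNCr mice (7-9 weeks, 15-22 g) made neutropenic with cyclophosphamide, 250 mg/kg i.p. on day -4 and 100 mg/kg i.p. on day -1. Infected by oral aspiration of HA-MRSA 56 (10^7 CFU/ml in 3% mucin/saline). Single s.c. dose in sterile water given 6 h post-challenge. Plasma (EDTA, citric acid-stabilized) taken at 0.25-4 h, six mice per time point. Assayed by validated HPLC (LOQ 0.01 µg/ml); one-compartment analysis.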

Data set [14] in a line: AUC (0 to infinity) in neutropenic BALB/cAnNCr mouse infected with Staphylococcus aureus at 25 mg/kg, sc administered as single dose after 6 hrs of infection. In kind it is ADME, organism-based. Details: time infinity, dose 25 mg/kg, route subcutaneous. To be noted: plasma. In a few lines:
as §2

A short description of data set [15]: AUC (0 to infinity) in neutropenic BALB/cAnNCr mouse infected with Staphylococcus aureus at 10 mg/kg, sc administered as single dose after 6 hrs of infection. To be noted: plasma. Details: time infinity, dose 10 mg/kg, route subcutaneous. The data set is classed as ADME, organism-based. In short, it runs like this:
as §2

Data set [16] can be described thus: Tmax in neutropenic BALB/cAnNCr mouse infected with Staphylococcus aureus at 10 mg/kg, sc administered as single dose after 6 hrs of infection. The data set is classed as ADME, organism-based. On the set-up: dose 10 mg/kg, route subcutaneous. To be noted: in vivo. In a few lines: as §2
Data set [17] is described as follows: Tmax in neutropenic BALB/cAnNCr mouse infected with Staphylococcus aureus at 2.5 mg/kg, sc administered as single dose after 6 hrs of infection. The data set is classed as ADME, organism-based. On the set-up: dose 2.5 mg/kg, route subcutaneous. To be noted: in vivo. In a few lines:
as §3

The nature of data set [18]: Cmax in neutropenic BALB/cAnNCr mouse infected with Staphylococcus aureus at 2.5 mg/kg, sc administered as single dose after 6 hrs of infection. To be noted: in vivo. In kind it is ADME, organism-based. Details: dose 2.5 mg/kg, route subcutaneous. In a few lines: as §3
Data set [19] is described as follows: Cmax in neutropenic BALB/cAnNCr mouse infected with Staphylococcus aureus at 1 mg/kg, sc administered as single dose after 6 hrs of infection. In kind it is ADME, organism-based. To be noted: in vivo. On the set-up: dose 1 mg/kg, route subcutaneous. In a few lines:
as §2

Data set [20] deals with Staphylococcus aureus. The data set is described as follows: Antimicrobial activity against hospital acquired methicillin-resistant Staphylococcus aureus 152 by broth microdilution method. In kind it is functional. In short, it runs like this:
(§4)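 Broth microdilution run in triplicate following CLSI guidelines. Isolates were stored at –80°C in double-strength skim milk and subcultured twice on Trypticase soy agar with 5% sheep blood before testing.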
(Dilution methods test growth across graded concentrations, often in twofold steps.)

For data set [21], the system named is Staphylococcus aureus. The data set can be described thus: Antimicrobial activity against hospital acquired methicillin-resistant Staphylococcus aureus 56 by broth microdilution method. The data set is classed as functional. In short, it runs like this: as §4
Data set [22] in a line: fT>MIC required for 80% inhibition of Staphylococcus aureus infection in neutropenic BALB/cAnNCr mouse. In kind it is functional.
Data set [23] is described as follows: fAUC/MIC required for 50% inhibition of Staphylococcus aureus infection in neutropenic BALB/cAnNCr mouse. In kind it is functional.

The term CL/F denotes clearance divided by bioavailability, as obtained after extravascular dosing. For orientation: half-life means the time needed for the level to fall by half in the phase considered. High values mean slow decline, low ones rapid decline. One may read the AUC(0-inf) as the area under the concentration-time curve extrapolated to infinity. Usually Tmax stands for the time from dosing to the highest level. For orientation: Cmax means the highest concentration seen after dosing. One may read the MIC as the smallest concentration in the dilution series that meets the test's criterion for growth inhibition. Higher therefore signals a need for much substance. Take `Nc1nc(/C(=N/O)C(=O)N[C@@H]2C(=O)N3C(C(=O)O)=C(/C=C4\CCN([C@@H]5CCNC5)C4=O)CS[C@H]23)ns1` [CEFTOBIPROLE]: the “fT>MIC” value in data set [1] is 5.6%; in [2], 6.6%; in data set [3], 5.5%; in data set [4], 17.1%; in [5] it was 13.8%; in data set [6], 21.6%. Also, the “fT>MIC” value in [7] came to 6%; in [8], 15.5%; in data set [9], 10.2%; in [22], 17%. Besides, the fCmax/MIC in [10] turned out to be 1. This compound had a CL/F in data set [11] of 9 mL/min/kg. This compound also had a half-life in data set [12] of 25.2 min. In data set [13], this compound came in with a Vd of 0.63 L/kg. Besides, the figures for the AUC(0-inf) in data set [14] and in data set [15] were 35200 ng·h/mL and 15800 ng·h/mL, respectively. The Tmax in data set [16] amounted to 9 min; in data set [17], 24.6 min. In addition, the Cmax in data set [18] turned out to be 2910 ng/mL; in data set [19] it was 1740 ng/mL. Besides, the MIC in data set [20] amounted to 0.5 µg/mL (≈ 0.935 µM); in data set [21] it was 1 µg/mL (≈ 1.87 µM). Further, in data set [23], the fAUC/MIC came out at 3.
